Results reported in ChEMBL document CHEMBL1139764, “Design, synthesis, and structure-activity relationship studies of new phenolic DNA gyrase inhibitors” (2007).
In brackets after ≈: the same amount, converted by molar mass. Blank lines part the entries; values can stand above or below the compound they belong to.

Key:
Escherichia coli = assay: Inhibition of Escherichia coli D110 DNA gyrase after 30 mins by supercoiling assay
Staphylococcus aureus [1] = assay: Antibacterial activity against novobiocin R144I-resistant Staphylococcus aureus ATCC 25923 by agar dilution method; assay type: functional
How it was run: (§1)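 MIC read as lowest inhibitory level in twofold serial dilutions in Müller–Hinton agar; each spot inoculated with 10^4 CFU.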

Enterococcus faecium = assay: Antibacterial activity against ampicillin, trimethoprim and vancomycin-resistant Enterococcus faecium vanA E23-8 by twofold agar dilution method; assay type: functional; how it was run: as §1
Staphylococcus aureus [2] = assay: Antibacterial activity against Staphylococcus aureus ATCC 25923 by twofold agar dilution method; assay type: functional; how it was run: as §1
Staphylococcus aureus [3] = assay: Antibacterial activity against Staphylococcus aureus Smith by twofold agar dilution method; assay type: functional; how it was run: as §1
Staphylococcus aureus [4] = assay: Antibacterial activity against methicillin and quinolones-resistant Staphylococcus aureus Smith QR54 by twofold agar dilution method; assay type: functional; how it was run: as §1
[5] = system: Staphylococcus epidermidis; assay: Antibacterial activity against Staphylococcus epidermidis ATCC 14990 by twofold agar dilution method; assay type: functional
How it was run: (§2)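 Twofold serial dilutions in Müller–Hinton agar with an inoculum of 10^4 CFU per spot. The read-out is the minimal inhibitory concentration (MIC).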

Staphylococcus aureus [6] = assay: Antibacterial activity against erythromycin, methicillin and trimethoprim-resistant Staphylococcus aureus Smith 744 by twofold agar dilution method; assay type: functional; how it was run: as §1
Streptococcus pyogenes = assay: Antibacterial activity against Streptococcus pyogenes beta-15 by agar dilution method; assay type: functional; how it was run: as §2

Activity (Escherichia coli): 4 µg/mL
SMILES: COc1cc(O)c2c(c1C)C(=O)N(c1ccc(Cl)c(Cl)c1)C2

Activity (Escherichia coli): > 63 µg/mL
SMILES: COc1ccc(N2C(=O)c3c(C)c(OC)cc(O)c3C2c2ccco2)cc1 (stereo unspecified)

Activity (Escherichia coli): 16 µg/mL
SMILES: CCCCSC1c2c(O)cc(OC)c(C)c2C(=O)N1c1ccc(OC)cc1 (stereo unspecified)

Activity (Escherichia coli): 8 µg/mL
SMILES: COc1cc(O)c2c(c1C)C(=O)N(c1cccc(C(=O)O)c1)C2

Activity (Escherichia coli): 36 µg/mL
SMILES: COc1ccc(N2C(=O)c3c(C)c(OC)cc(O)c3C2c2ccc(CC#N)s2)cc1 (stereo unspecified)

Activity (Escherichia coli): 4 µg/mL
SMILES: COC(=O)c1c(C)c(OC)cc(O)c1CNc1cccc(Cl)c1

Activity (Escherichia coli): 8 µg/mL
SMILES: COC(=O)c1c(C)c(OC)cc(O)c1CNc1ccc2ncccc2c1

Activity (Escherichia coli): 2 µg/mL
SMILES: C=CCC1c2c(O)cc(OC)c(C)c2C(=O)N1c1ccc(OC)cc1 (stereo unspecified)

Activity (Escherichia coli): 2 µg/mL
SMILES: COc1cc(O)c2c(c1C)C(=O)N(c1cccc(CC(=O)O)c1)C2

Activity (Escherichia coli): 4 µg/mL
SMILES: COc1ccc(N2C(=O)c3c(C)c(OC)cc(O)c3C2Sc2ncccn2)cc1 (stereo unspecified)

Activity (Escherichia coli): 8 µg/mL
SMILES: Oc1ccc(Cl)cc1CNc1cccc(Cl)c1

Activity (Escherichia coli): 2 µg/mL
SMILES: COc1cc(O)c2c(c1C)C(=O)N(c1cccnc1)C2

Activity (Escherichia coli): 31 µg/mL
SMILES: COc1ccc(N2C(=O)c3c(C)c(OC)cc(O)c3C2Sc2ccc(C)cc2)cc1 (stereo unspecified)

Activity (Escherichia coli): 1 µg/mL
SMILES: COc1cc(O)c2c(c1C)C(=O)N(c1ccc3ncccc3c1)C2

Activity (Escherichia coli): 8 µg/mL
SMILES: COc1ccc(N2Cc3c(O)cc(OC)c(C)c3C2=O)cc1

More lines, now with the values behind:

SMILES: COc1ccc2c(c1)CC[C@@H]1c3c(O)cc(OC)c(C)c3C(=O)N21
MIC (Staphylococcus aureus [1]): 8 µg/mL (≈ 24.6 µM) | MIC (Enterococcus faecium): > 32 µg/mL | MIC (Staphylococcus aureus [2]): 32 µg/mL (≈ 98.4 µM) | MIC (Staphylococcus aureus [3]): 16 µg/mL (≈ 49.2 µM) | MIC (Staphylococcus aureus [4]): 16 µg/mL (≈ 49.2 µM) | MIC [5]: < 2 µg/mL | Activity (Escherichia coli): 0.5 µg/mL | MIC (Staphylococcus aureus [6]): > 32 µg/mL | MIC (Streptococcus pyogenes): > 32 µg/mL

SMILES: COc1cc(O)c2c(c1C)C(=O)N(c1ccc(S(N)(=O)=O)cc1)C2
Activity (Escherichia coli): 1 µg/mL

SMILES: COc1cc(O)c2c(c1C)C(=O)N1c3ccccc3COC21 (stereo unspecified)
MIC (Enterococcus faecium): > 32 µg/mL | MIC (Staphylococcus aureus [2]): > 32 µg/mL | MIC (Staphylococcus aureus [3]): > 32 µg/mL | MIC [5]: > 32 µg/mL | Activity (Escherichia coli): 0.5 µg/mL | MIC (Streptococcus pyogenes): > 32 µg/mL

SMILES: COC(=O)c1c(C)c(OC)cc(O)c1CNc1cc(Cl)cc(Cl)c1
Activity (Escherichia coli): 4 µg/mL

SMILES: Oc1ccc(Cl)cc1CNc1ccc(Cl)cc1
MIC (Staphylococcus aureus [1]): 16 µg/mL (≈ 59.7 µM) | MIC (Enterococcus faecium): 16 µg/mL (≈ 59.7 µM) | MIC (Staphylococcus aureus [2]): 16 µg/mL (≈ 59.7 µM) | MIC (Staphylococcus aureus [3]): 16 µg/mL (≈ 59.7 µM) | MIC (Staphylococcus aureus [4]): 16 µg/mL (≈ 59.7 µM) | MIC [5]: 16 µg/mL (≈ 59.7 µM) | Activity (Escherichia coli): 5 µg/mL | MIC (Staphylococcus aureus [6]): 16 µg/mL (≈ 59.7 µM) | MIC (Streptococcus pyogenes): 16 µg/mL (≈ 59.7 µM)

SMILES: COc1cc(O)c2c(c1C)C(=O)N1c3ccc(Cl)cc3[C@@H](O)C[C@H]21
MIC (Staphylococcus aureus [1]): 4 µg/mL (≈ 11.6 µM) | MIC (Enterococcus faecium): > 32 µg/mL | MIC (Staphylococcus aureus [2]): 8 µg/mL (≈ 23.1 µM) | MIC (Staphylococcus aureus [3]): 4 µg/mL (≈ 11.6 µM) | MIC (Staphylococcus aureus [4]): 8 µg/mL (≈ 23.1 µM) | MIC [5]: 8 µg/mL (≈ 23.1 µM) | Activity (Escherichia coli): 1 µg/mL | MIC (Staphylococcus aureus [6]): 16 µg/mL (≈ 46.3 µM) | MIC (Streptococcus pyogenes): 32 µg/mL (≈ 92.5 µM)

SMILES: COc1cc(O)c2c(c1Br)C(=O)N1c3ccccc3COC21 (stereo unspecified)
MIC (Staphylococcus aureus [1]): 2 µg/mL (≈ 5.52 µM) | MIC (Enterococcus faecium): > 32 µg/mL | MIC (Staphylococcus aureus [2]): 2 µg/mL (≈ 5.52 µM) | MIC (Staphylococcus aureus [3]): 2 µg/mL (≈ 5.52 µM) | MIC (Staphylococcus aureus [4]): 2 µg/mL (≈ 5.52 µM) | MIC [5]: > 2 µg/mL | Activity (Escherichia coli): 0.5 µg/mL | MIC (Staphylococcus aureus [6]): 4 µg/mL (≈ 11 µM) | MIC (Streptococcus pyogenes): 8 µg/mL (≈ 22.1 µM)

SMILES: COc1cc(O)c2c(c1C)C(=O)N1c3cc4c(cc3C(=O)CC21)OCO4 (stereo unspecified)
MIC (Enterococcus faecium): > 32 µg/mL | MIC (Staphylococcus aureus [2]): > 32 µg/mL | MIC (Staphylococcus aureus [3]): > 32 µg/mL | MIC [5]: 32 µg/mL (≈ 90.6 µM) | Activity (Escherichia coli): 1 µg/mL | MIC (Streptococcus pyogenes): > 32 µg/mL

SMILES: COc1cc(O)c2c(c1C)C(=O)N1c3ccc(Cl)cc3CC[C@H]21
MIC (Staphylococcus aureus [1]): 16 µg/mL (≈ 48.5 µM) | MIC (Enterococcus faecium): > 32 µg/mL | MIC (Staphylococcus aureus [2]): > 32 µg/mL | MIC (Staphylococcus aureus [3]): > 32 µg/mL | MIC (Staphylococcus aureus [4]): 32 µg/mL (≈ 97 µM) | MIC [5]: 32 µg/mL (≈ 97 µM) | Activity (Escherichia coli): 0.25 µg/mL | MIC (Streptococcus pyogenes): > 32 µg/mL

SMILES: CO[C@@H]1[C@@H](OC(N)=O)[C@@H](O)[C@H](Oc2ccc3c(O)c(NC(=O)c4ccc(O)c(CC=C(C)C)c4)c(=O)oc3c2C)OC1(C)C [NOVOBIOCIN]
MIC (Staphylococcus aureus [1]): 8 µg/mL (≈ 13.1 µM) | MIC (Enterococcus faecium): 8 µg/mL (≈ 13.1 µM) | MIC (Staphylococcus aureus [2]): 0.25 µg/mL (≈ 0.408 µM) | MIC (Staphylococcus aureus [3]): 0.25 µg/mL (≈ 0.408 µM) | MIC (Staphylococcus aureus [4]): 0.12 µg/mL (≈ 0.196 µM) | MIC [5]: 0.12 µg/mL (≈ 0.196 µM) | Activity (Escherichia coli): 0.25 µg/mL | MIC (Staphylococcus aureus [6]): 0.25 µg/mL (≈ 0.408 µM) | MIC (Streptococcus pyogenes): 2 µg/mL (≈ 3.26 µM)

SMILES: COc1cc(O)c2c(c1C)C(=O)N1c3c(C)cccc3COC21 (stereo unspecified)
MIC (Staphylococcus aureus [1]): 16 µg/mL (≈ 51.4 µM) | MIC (Enterococcus faecium): > 32 µg/mL | MIC (Staphylococcus aureus [2]): 32 µg/mL (≈ 103 µM) | MIC (Staphylococcus aureus [3]): 32 µg/mL (≈ 103 µM) | MIC (Staphylococcus aureus [4]): 16 µg/mL (≈ 51.4 µM) | MIC [5]: 2 µg/mL (≈ 6.42 µM) | Activity (Escherichia coli): 0.5 µg/mL | MIC (Staphylococcus aureus [6]): > 32 µg/mL | MIC (Streptococcus pyogenes): > 32 µg/mL
